# Hsp90 block – tumor Hsp90 inhibitors, primary screen, cell lysate, fluorescence polarization, NCI-N417 lysate | inhibition, % at 30 µM | AID 429, 2006 | actives 0.35% (n = 64,000) | Cy3B-geldanamycin FP displacement | Heat shock protein HSP 90-alpha (Homo sapiens), P07900;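 active means inhibition above 50%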;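 further: 0% = tracer plus lysate wells and 100% = tracer alone without lysate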
# HEK293 NFkB inh – inhibitors of PMA/ionomycin-induced NF-kB reporter, primary screen, antigen receptor NF-kB inhibitor project, cell-based, HEK-293 luciferase reporter, luminescence; AID 465, 2006; HEK-293 NF-kB luciferase reporter; inhibition, % at 3 µM; actives 0.21% (n = 62,000);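 active means inhibition above the mean of all tested compounds plus 3 SD, cut at about 40% in these data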;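 further: 0% = stimulated DMSO wells and 100% = 10 µM reference inhibitor 5653914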
#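 Timing: 1 h pretreatment, 16 h stimulation, 37 °C; system: HEK-293 cells with stable firefly luciferase reporter driven by four HIV NF-kB elements; doses: 3 µM once, 0.30% DMSO; measured by: luciferase luminescence; control set: DMSO and 10 µM reference inhibitor; repeats: single test; reagent: PMA plus ionomycin mix as NF-kB-activating stimulus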
# HER2 expr 66K – inhibitors of Her2 protein expression, primary screen, SKBR-3 cells, AlphaScreen, 66K library | Receptor tyrosine-protein kinase erbB-2 (Homo sapiens), P04626 | SKBR-3 HER2 protein level, 18-24 h; hits give low values | HER2 level % of control, % at 10 µM | actives 0.69% (n = 65,000) | AID 645, 2007;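 active means HER2 level under 5% of the carrier-only control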;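 further: 100% = DMSO carrier and 0% = 500 nM PU-H71 HSP90 inhibitor; lower value means stronger loss of Her2 protein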
# JNK3 inh – JNK3 kinase activity inhibitors, primary screen, biochemical, human, purified enzyme | HTS | inhibition, % at 8 µM | actives 0.61% (n = 60,000) | AID 746, 2007; in the data active means inhibition above about 17%;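 further: 0% = DMSO and 100% = reference inhibitor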
# Jurkat viability – cytotoxicity toward Jurkat T cells, primary screen, cytotoxicity control, cell-based, Jurkat E6.1, 60K MLSMR library | actives 1.2% (n = 56,000) | inhibition, % at 4 µM | AID 463, 2006 | Jurkat E6.1 viability, ATP luminescence, 48 h;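 active means inhibition above the mean inhibition of all tested compounds plus 3 SD, cut at about 28% in these data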
# AP ELISA ortho – alternative complement pathway inhibitors, primary screen, biochemical, ELISA, human serum, orthogonally pooled compounds; LPS-coated ELISA, C3 deposition; tested in compound mixtures; inhibition, % at 5 µM; actives 0.08% (n = 62,000);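 active means inhibition above 30% in each of the two pooled mixtures holding the compound, so the lower value exceeds 30%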;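 further: 0% = serum in Mg-EGTA without compound and 100% = EDTA serum blank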
#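 Test system – human serum alternative complement pathway, C3 deposition on LPS-coated wells · Buffer or medium – diluted human serum in Mg2+-EGTA GVB++ · Compound dosing – 5 µM each compound, pools of ten, 50 µM per pool · Schedule – 1 h serum-compound exposure at 37 °C · Measured by – Anti-C3 ELISA, OD 450 nm · Read-out basis – percent inhibition of C3 deposition onto LPS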
# The depositor's hits bear a star; x = no result shown. Hits are enriched below; roughly 2.5% of the tested compounds scored in any of these assays.
SMILES,Hsp90 block,HEK293 NFkB inh,HER2 expr 66K,JNK3 inh,Jurkat viability,AP ELISA ortho
COc1cc(NS(=O)(=O)c2ccc(C)cc2C)cc(OC)c1OC,-2,32,72,-1,39*,3
Cc1nn(-c2ccccc2)c2sc(C(=O)O)cc12,-4,6,110,x,x,7
COc1cc2c(cc1OC)C(C)N(C(=O)C1COc3ccccc3O1)CC2 (stereo unspecified),1,6,117,1,4,-13
Cc1cc(-c2ccccc2)nc(=O)[nH]1,3,-2,-18*,7,-6,13
Cc1cccc(-c2noc(CCCC(=O)Nc3cccnc3)n2)c1,-2,16,112,0,6,13
O=C(c1cccc2c1-c1ccccc1/C2=N/O)N1CCCCC1,-4,24,92,26*,10,14
CC(=O)Nc1cccc2c1C(=O)NC2=O,-6,8,77,-1,-3,21
CCOC(=O)CNC(=O)CSc1ncnc2c1cnn2Cc1ccccc1,1,8,-18*,1,6,0
CCc1nnc(NC(=O)CCC(=O)NC2CCCCC2)s1,-3,2,122,-10,7,11
CCSC(N)=Nc1ccc(C(F)(F)F)cc1,-1,x,x,x,x,x
Cn1c(C(C#N)C(=O)c2ccco2)nc2ccccc21 (stereo unspecified),-5,-15,-12*,-5,-4,1
Clc1ccccc1C(c1ccccc1)(c1ccccc1)n1ccnc1,-1,x,x,x,x,x
CCCN(CCC)S(=O)(=O)c1ccc(C(=O)Nc2nnc(-c3cccc(OC)c3)o2)cc1,1,45*,72,4,10,1
CCN1CCN(c2ncnc3c2cnn3-c2ccc(Cl)cc2)CC1,-1,-5,120,0,4,6
C=CCN1C(=Nc2cccnc2)SCC1(O)c1ccc(C)cc1 (stereo unspecified),-5,1,36,2,39*,16
COc1ccc(N=C(C)C2=C(O)COC2=O)cc1,-2,-1,108,-6,-3,2
O=C1NC(=O)c2c(NC(=O)C3CCCO3)cccc21 (stereo unspecified),-1,7,89,21*,0,-3
CCn1cc(C(=O)O)c(=O)c2ccc(Cc3ccccc3)nc21,-6,x,x,x,x,x
COc1ccccc1N(CC(O)CN1C(=O)NC(C)(C)C1=O)S(=O)(=O)c1ccc(C)cc1 (stereo unspecified),-1,6,80,-2,-8,-4
Cc1sc2ncnc(Sc3nnnn3-c3ccc(Cl)cc3)c2c1C,-8,21,-13*,-6,0,23
O=c1c(/C=N/O)c(Nc2ccccc2)nc2ccccn12,-5,16,99,5,6,11
c1ccc2c(c1)C(=Nn1cnnc1)c1ccccc1-2,-15,6,120,x,x,-2
COC(=O)c1sc(S(=O)(=O)N2CCN(c3ccccc3)CC2)c(C(=O)OC)c1C,-1,16,-30*,-3,5,6
COc1ccc(Cl)cc1C(=O)Nc1ccccc1N1CCN(C)CC1,1,13,-18*,3,-3,14
c1cnc2c(c1)ccc1cccnc12,-2,x,x,x,x,x
SMILES,Hsp90 block,HEK293 NFkB inh,HER2 expr 66K,JNK3 inh,Jurkat viability,AP ELISA ortho
O=C1CC(N2CCN(S(=O)(=O)c3cccc(C(F)(F)F)c3)CC2)C(=O)N1Cc1ccccc1 (stereo unspecified),-3,10,112,6,-6,-2
Cc1ccc(C(=O)Nc2ccc(Cl)cn2)cc1,-4,-27,58,5,76*,-1
COc1ccc(C2C(C#N)=C(N)SC(N)=C2C#N)cc1OC,-10,x,110,22*,x,2
C(=N/n1c2ccccc2c2ccccc21)/c1ccco1,-5,12,1.7*,-3,-4,1
O=c1ccc2c(OCCCCc3ccccc3)c3ccoc3cc2o1,-3,x,x,x,x,x
COc1ccc(Cn2c(=O)oc3ccc(C)cc32)cc1OC,0,13,98,4,40*,-8
NC(=O)c1ncn([C@@H]2O[C@H](CO)[C@@H](O)[C@H]2O)c1O,-2,x,x,x,x,x
Nc1ccc2ncccc2c1,70*,5,128,0,-7,-12
O=C1/C(=N/n2cnnc2)c2ccccc2N1Cc1ccccc1,-9,10,-16*,-2,-4,15
CCc1ccc(CNc2ccc(N3CCN(C(C)=O)CC3)cc2)cc1,57*,16,90,-11,1,x
CC(=O)Oc1cc2c(C(=O)NCCCN3CCOCC3)c(C)oc2c2ccccc12,94*,11,85,-3,6,17
CCSc1nc(-c2ccc(OC)cc2)n(-c2nc3ccccc3s2)n1,-5,2,77,-5,-5,x
CCc1nnc(NC(=O)CSc2nnc(COc3ccccc3)n2-c2ccc(C)cc2)s1,0,17,109,2,3,4
N=c1c2c(-c3ccccc3)c(-c3ccccc3)n(Cc3ccco3)c2ncn1Cc1ccco1,-8,12,4.4*,0,47*,4
COc1ccc(C(=O)NC(C)c2nc3ccccc3n2C)cc1OC (stereo unspecified),x,16,62,x,x,10
COc1cc(C(=O)NCc2cn3ccsc3n2)cc(OC)c1OC,-1,14,67,24*,-4,x
Cc1ccnc(SCC(=O)Nc2sc3c(c2C#N)CCCC3)n1,-6,24,93,0,90*,-7
COc1ccc(NCc2nnc(SCC(=O)c3ccc(OC)cc3)n2C)cc1,16,22,-43*,-19,10,16
CCCOc1ccc(/C(O)=C2/C(=O)C(=O)N(CCN(C)C)C2c2ccncc2)cc1 (stereo unspecified),-1,x,69,-5,x,x
CC(C)Cn1c(N)c(C(=O)COC(=O)c2ccc3c(c2)OCCO3)c(=O)n(C)c1=O,-10,24,97,9,3,-8
CC1(C)CC(=O)C=C(NCCc2ccc(S(N)(=O)=O)cc2)C1,-6,14,105,4,-5,18
CCn1c(C)cc(=S)c2ccccc21,-59,9,-19*,-7,9,10
CCC(C)(C)NCCCCCNc1cc(OC)cc2cccnc12,0,x,x,x,x,x
c1ccc(CNC2=NCCC2)nc1,0,13,-27*,-4,6,9
COC(=O)CN1C2(C#N)CCCCC2CC2CCCCC21C#N (stereo unspecified),-1,x,91,8,x,x
COc1ccccc1N1CCN(C(=O)CSc2nnc3n2C(C)(C)Cc2ccccc2-3)CC1,-3,18,79,-1,60*,12
Cc1cnc(NC(=O)COc2ccccc2)s1,-5,-29,91,-1,-6,-1

# Bioassay records deposited in PubChem by several laboratories.
